Source: ChEMBL document CHEMBL4831478, “Bispecific Estrogen Receptor α Degraders Incorporating Novel Binders Identified Using DNA-Encoded Chemical Library Screening” (J Med Chem, 2021)
The source made the active and inactive calls. The calls are words filed in the database; no cut-off is given here.

Experiments:
Estrogen receptor [1] = target: Estrogen receptor (Homo sapiens, UniProt P03372, S463P); test: Binding affinity to ERalpha S463P mutant (unknown origin) expressed in Escherichia coli preincubated for 15 mins followed by ligand addition and measured after 1 hr by fluorescent polarization assay
Chain of Estrogen receptor (Homo sapiens, UniProt P03372, S463P) (P03372 whole entry S463P, the tested form may be a part): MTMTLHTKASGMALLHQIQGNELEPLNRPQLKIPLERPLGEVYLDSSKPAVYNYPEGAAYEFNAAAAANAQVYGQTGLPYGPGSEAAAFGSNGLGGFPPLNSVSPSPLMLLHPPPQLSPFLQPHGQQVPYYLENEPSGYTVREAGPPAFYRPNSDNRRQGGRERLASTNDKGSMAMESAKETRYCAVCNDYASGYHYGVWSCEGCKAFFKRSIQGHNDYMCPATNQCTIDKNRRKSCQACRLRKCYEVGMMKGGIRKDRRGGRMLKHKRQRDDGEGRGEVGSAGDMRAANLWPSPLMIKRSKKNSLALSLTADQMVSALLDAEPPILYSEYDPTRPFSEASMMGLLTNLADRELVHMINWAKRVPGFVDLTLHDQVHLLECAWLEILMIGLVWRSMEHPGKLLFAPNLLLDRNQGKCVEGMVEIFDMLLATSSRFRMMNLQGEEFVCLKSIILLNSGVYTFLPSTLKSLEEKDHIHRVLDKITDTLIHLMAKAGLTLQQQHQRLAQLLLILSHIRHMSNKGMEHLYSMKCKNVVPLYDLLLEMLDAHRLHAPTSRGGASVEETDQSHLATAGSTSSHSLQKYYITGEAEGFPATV
Method in brief: (§1)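 ERα LBD (aa 307–554), WT or D538G, S463P, Y537S, with N-terminal Avi-Tev-His tag, expressed in E. coli T7 Express (20 °C, 12 h, IPTG). Purified by Ni-NTA then size exclusion. Compound preincubated with protein 15 min, fluorescent ligand added, 1 h at room temperature. FP read ex 485/em 535 nm; duplicate runs averaged.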

Estrogen receptor [2] = target: Estrogen receptor (Homo sapiens, UniProt P03372, D538G); test: Binding affinity to ERalpha D538G mutant (unknown origin) expressed in Escherichia coli preincubated for 15 mins followed by ligand addition and measured after 1 hr by fluorescent polarization assay; method in brief: as §1
Chain of Estrogen receptor (Homo sapiens, UniProt P03372, D538G) (P03372 whole entry D538G): as the sequence (P03372 whole entry S463P, the tested form may be a part) above, with P463S, D538G counted along it

MCF7 [3] = test: Antiproliferative activity against human MCF7 cells assessed as growth inhibition preincubated with estradiol for 30 mins followed by compound addition and measured after 7 days by CellTiter-Glo assay; type: functional; conditions: MCF7, 168 h, time 7 day
Method in brief: (§2)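 MCF7 cells seeded in hormone-deprived media for 72 h. All wells except minimum-signal controls received 0.1 nM estradiol for 30 min, then compound in a 10-point dose series. Incubated 7 days at 37 °C, 5% CO2; ATP content read by CellTiter-Glo 2.0. Duplicate runs averaged.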

MCF7 [4] = test: Antiproliferative activity against human MCF7 cells assessed as reduction in cell viability preincubated with estradiol for 30 mins followed by compound addition and measured after 7 days by CellTiter-Glo assay; type: functional, cell-based; method in brief: as §2
[5] = target: T1, Estrogen receptor (Homo sapiens) (UniProt P03372); test: Induction of ERalpha degradation in human MCF7 cells assessed as reduction in ERalpha expression at 1 uM after 2 hrs by Western blotting analysis; type: cell-based
T1 sequence (whole entry): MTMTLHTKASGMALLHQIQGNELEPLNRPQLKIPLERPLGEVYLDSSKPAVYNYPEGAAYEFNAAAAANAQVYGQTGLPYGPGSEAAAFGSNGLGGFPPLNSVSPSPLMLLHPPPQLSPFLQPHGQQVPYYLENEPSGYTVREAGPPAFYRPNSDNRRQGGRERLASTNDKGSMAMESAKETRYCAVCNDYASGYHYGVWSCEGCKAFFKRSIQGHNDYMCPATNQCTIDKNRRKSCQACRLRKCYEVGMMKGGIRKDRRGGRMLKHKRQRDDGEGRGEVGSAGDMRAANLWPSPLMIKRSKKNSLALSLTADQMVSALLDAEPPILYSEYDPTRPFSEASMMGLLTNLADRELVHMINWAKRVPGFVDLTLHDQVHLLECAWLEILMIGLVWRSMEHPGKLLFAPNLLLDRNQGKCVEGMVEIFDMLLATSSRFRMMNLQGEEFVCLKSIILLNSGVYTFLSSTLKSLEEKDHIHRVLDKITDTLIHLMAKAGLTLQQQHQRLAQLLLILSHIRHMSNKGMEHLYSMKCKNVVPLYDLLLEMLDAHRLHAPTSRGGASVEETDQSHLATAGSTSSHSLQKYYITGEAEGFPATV
Method in brief: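 MCF7 cells in hormone-deprived media (agonist mode) or full-serum media (antagonist mode) were treated with 1 μM compound over a 48 h time course. Cells were lysed and ERα was detected by western blot, with tubulin as the normalizer.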

Estrogen receptor [6] = target: T2, Estrogen receptor (Homo sapiens, UniProt P03372); test: Induction of ERalpha degradation in human MCF7 cells assessed as decrease in ERalpha protein expression incubated for 48 hrs in presence of VHL298 by Western blotting analysis; type: cell-based
T2 sequence (P03372 whole entry): T1 sequence (whole entry)
Method in brief: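 MCF7 in-cell western for ERα normalized to tubulin after dose titration co-treated with VHL298 at 5 μM, 48 h total treatment before collection.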

Homo sapiens = organism: Homo sapiens; test: Selectivity index, ratio of DC50 for induction of ERalpha degradation in human MCF7 cells in presence of VHL298 to DC50 for induction of ERalpha degradation in human MCF7 cells; type: cell-based
Method in brief: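 MCF7 cells were treated with a PROTAC dose series, alone or co-treated with the VHL ligand VHL298 (5 μM), for 48 h in total before collection. ERα degradation DC50 was determined under both conditions and the two values compared as a ratio.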

MCF7 [7] = test: Antiproliferative activity against human MCF7 cells assessed as growth inhibition incubated for 7 days by CellTiter-Glo assay; type: functional; conditions: MCF7, 168 h, time 7 day
Method in brief: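 Breast lines from ATCC, maintained in ATCC-specified media, treated with increasing compound doses in full-serum (complete) media for 7 days. Relative cell number measured by CellTiter-Glo ATP read-out.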

[8] = AUCinfinity in CD1 mouse at 10 mg/kg, sc administered as single dose […]; type: ADME, organism-based; design: route subcutaneous, dose 10 mg/kg; conditions: in vivo
[9] = Half life in CD1 mouse at 10 mg/kg, sc administered as single dose […]; type: ADME, organism-based; conditions: in vivo
Mus musculus = test: Induction of ERalpha degradation in CD1 mouse xenografted with human MCF7 cells assessed as reduction in ERalpha level at 10 mg/kg, sc measured after 3 days by Western blotting analysis; type: functional, organism-based; conditions: time 3.0 day
[10] = Drug uptake in CD1 mouse plasma xenografted with human MCF7 cells 10 mg/kg, sc measured after 3 hrs post last dose; conditions: in vivo

Cc1ncsc1-c1ccc([C@@H](C)NC(=O)[C@@H]2C[C@@H](O)CN2C(=O)[C@H](NC(=O)COCCOCc2cn(CCOc3ccc(N(Cc4cccc(O)c4Cl)CC4(c5ccccc5F)CCCC4)cc3)nn2)C(C)(C)C)cc1
IC50 (Estrogen receptor [1]): 0.203 µM | IC50 (Estrogen receptor [2]): 0.517 µM | GI50 (MCF7 [3]): 0.03 µM | EC50 (MCF7 [4]): 0.014 µM | Activity [5]: Active | DC50 (Estrogen receptor [6]): 0.014 µM | Selectivity Index (Homo sapiens): 8 | GI50 (MCF7 [7]): 0.0138 µM | AUC(0-inf) [8]: 14.6 µM·h | half-life [9]: 17 h | Activity (Mus musculus): Active | Drug uptake [10]: Active
